Screening results: PubChem BioAssay, Johns Hopkins Ion Channel Center
Only some compounds are listed: those with a hit (about 2.3% of all), similar ones and a draw of the others.
TRPC6 act: activators of mouse TRPC6 channel. Q61143. HEK293-TRPC6 membrane potential dye fluorescence; active compounds read high. B-score at 10 µM. hit rate 0.13% among 310,000. AID 2550;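 active = B-score of the integrated fluorescence ratio above library mean plus 3 SD, and starting fluorescence ratio within library mean plus 5 SD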;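 also: higher score means more depolarization so channel activation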
Target sequence (Q61143 whole entry, looked up): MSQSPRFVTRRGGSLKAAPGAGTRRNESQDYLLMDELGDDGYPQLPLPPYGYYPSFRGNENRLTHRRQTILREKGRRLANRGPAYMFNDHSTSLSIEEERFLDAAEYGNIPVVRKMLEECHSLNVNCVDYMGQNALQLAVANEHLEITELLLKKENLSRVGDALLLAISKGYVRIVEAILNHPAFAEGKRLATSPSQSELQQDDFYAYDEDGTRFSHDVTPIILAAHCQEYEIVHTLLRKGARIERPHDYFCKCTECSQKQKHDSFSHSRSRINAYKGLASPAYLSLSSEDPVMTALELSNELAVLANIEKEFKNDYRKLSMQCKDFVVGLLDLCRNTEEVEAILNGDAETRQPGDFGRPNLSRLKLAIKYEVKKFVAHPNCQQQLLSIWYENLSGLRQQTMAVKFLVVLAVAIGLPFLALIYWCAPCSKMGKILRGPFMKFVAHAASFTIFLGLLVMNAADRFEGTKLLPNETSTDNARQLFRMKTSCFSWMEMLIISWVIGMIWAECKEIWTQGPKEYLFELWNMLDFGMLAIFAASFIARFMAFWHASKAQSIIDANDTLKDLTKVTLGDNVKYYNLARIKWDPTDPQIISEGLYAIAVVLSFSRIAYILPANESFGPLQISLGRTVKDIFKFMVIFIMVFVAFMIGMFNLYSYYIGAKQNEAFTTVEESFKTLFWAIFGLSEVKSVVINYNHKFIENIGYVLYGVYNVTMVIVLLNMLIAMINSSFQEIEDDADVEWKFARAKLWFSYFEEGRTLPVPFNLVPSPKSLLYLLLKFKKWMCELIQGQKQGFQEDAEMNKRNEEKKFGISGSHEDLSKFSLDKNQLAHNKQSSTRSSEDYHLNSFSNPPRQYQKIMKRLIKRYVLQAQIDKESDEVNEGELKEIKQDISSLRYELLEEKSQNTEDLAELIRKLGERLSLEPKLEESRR
TRPC6 inh: mouse TRPC6 channel inhibition; Q61143; HEK293-TRPC6, membrane potential dye, ACh-evoked depolarization; active compounds read low; B-score at 10 µM; hit rate 1.1% among 310,000; AID 2553;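 active = B-score under library mean minus 3 SD, initial fluorescence not abnormally high, positive integrated signal ratio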;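 also: B-score derived from integrated fluorescence ratio over the kinetic read; more negative B-score means stronger inhibition of depolarization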
TRPC4 agonist: opens the mouse TRPC4 cation channel. Q9QUQ5. HEK293 TRPC4beta/mu-opioid, Fluo4 calcium fluorescence; active compounds read high. B-score at 10 µM. hit rate 0.49% among 310,000. AID 2237;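 active = B-score above 5 SD of library B-scores, and initial fluorescence ratio not above library mean plus 5 SD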;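 also: positive B-score marks a calcium rise read as TRPC4 activation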
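Material: HEK293 stable line with TRPC4beta plus mu-opioid receptor; technique: Fluo4 calcium-sensitive dye fluorescence, kinetic, 1 Hz baseline; timing: Fluo4 dye loading 45 min at room temperature, 110 s recording; controls: assay buffer as low control, maximal DAMGO as high control; read-out: integrated baseline-normalised fluorescence ratio, converted to per-well B score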
TRPC4 inh: blocks the mouse TRPC4 cation channel | HEK293 TRPC4beta/mu-opioid, DAMGO-evoked Fluo4 calcium flux; active compounds read low | hit rate 0.39% among 300,000 | AID 2247 | B-score at 10 µM | Q9QUQ5;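 active = B-score over 3 SD under the library average, no early fluorescence shift, positive overall ratio signal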
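Signal: kinetic Fluo4 fluorescence imaging of calcium influx. Material: stable TRPC4beta/mu-opioid receptor HEK293 cells. Probe or stimulus: DAMGO in two steps, submaximal then maximal.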
TRPC4 PAM: TRPC4 (mouse) allosteric potentiation; HEK293 TRPC4beta/mu-opioid, DAMGO EC20, Fluo-4 Ca2+ flux; active compounds read high; B-score at 10 µM; hit rate 0.42% among 310,000; AID 2227;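 active = B-score of calcium response area above 5 SD of library B-scores, with initial fluorescence ratio within 5 SD of library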
TRPC4 sel inh 2: second selectivity test of TRPC6 inhibitors: effect on mouse TRPC4. HEK293 TRPC4/MOR, membrane potential dye fluorescence; channel activated by saturating DAMGO dose. shares compounds with TRPC6 inh. inhibition, % at 10 µM. AID 2776. hit rate 42% among 920;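 active = compounds whose fluorescence signal differed from control wells by over 3 SD, either direction, in both duplicate plates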
TRPC4 spec: mouse TRPC4 off-target activity of TRPC6 inhibitors | shares compounds with TRPC6 inh | HEK293 TRPC4/mu-opioid, membrane potential fluorescence | activity change, negative = inhibition, % at 10 µM | hit rate 61% among 920 | AID 2777;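 active = rise or fall in signal beyond 3 SD of buffer-only wells in both replicate plates, either sign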;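 also: integrated kinetic ratio of fluorescence range over baseline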
HEK293 MPD ctr 2-1: second counter-screen for TRPC6 inhibitors: parental HEK293 cells | shares compounds with TRPC6 inh | parental HEK293 membrane potential dye fluorescence; maximal acetylcholine challenge after compound addition | signal change vs control, % at 10 µM | hit rate 31% among 920 | AID 2779;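 active = membrane potential signal moving either way by over 3 SD of the maximum-effect control, in both duplicate plates, meaning non-specific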
HEK293 MPD ctr-1: counter-screen for TRPC6 inhibitors: effect in parental HEK293 cells; shares compounds with TRPC6 inh; membrane potential signal change, % at 10 µM; AID 2780; parental HEK293 membrane potential dye fluorescence; hit rate 60% among 920;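 active = membrane potential signal shifting up or down by more than 3 SD of buffer-only wells, on both duplicate plates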
HEK293 MPD ctr-2: parental HEK293 nonspecific activity of TRPC6 modulators; shares compounds with TRPC6 inh; membrane potential dye fluorescence; membrane potential signal change, % at 10 µM; hit rate 51% among 2,400;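 active = membrane potential signal moves up or down beyond 5 SD from buffer-only wells, on both duplicate plates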
HEK293 MPD ctr 2-2: parental HEK293 nonspecific activity of TRPC6 modulators, second screen; hit rate 14% among 2,400; inhibition, % at 10 µM; shares compounds with TRPC6 inh; membrane potential dye fluorescence; after compound, maximal acetylcholine stimulation;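 active = membrane potential signal drops by more than 5 SD from the mean control signal, in both duplicate plates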
TRPC4/MOR mod: tests whether TRPC6 modulators also affect mouse TRPC4 | shares compounds with TRPC6 inh | HEK293 TRPC4/mu-opioid, membrane potential fluorescence | percent change from control (negative = decrease, positive = increase), % at 10 µM | hit rate 69% among 2,400 | AID 488927;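 active = membrane potential signal moved up or down beyond 5 SD of buffer control wells, in both duplicate plates, actives on both sides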
TRPC4/MOR inh 2: second selectivity test of TRPC6 modulators against mouse TRPC4; shares compounds with TRPC6 inh; HEK293 TRPC4/mu-opioid, membrane potential dye fluorescence; stimulated with maximal-effect DAMGO; inhibition, % at 10 µM; hit rate 55% among 2,400;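 active = drop in membrane potential signal beyond 5 SD of the control wells in both duplicate plates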;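 also: TRPC4 counter screen for TRPC6 hits run under conditions tuned for TRPC6 not TRPC4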
TRPC6 inh conf: confirmation of mouse TRPC6 inhibitors | hit rate 43% among 3,300 | HEK293-TRPC6, membrane potential dye, ACh-evoked depolarization | shares compounds with TRPC6 inh | inhibition, % at 10 µM;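 active = fluorescence ratio falls more than 5 SD below the full-stimulation control mean, in both duplicate runs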;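 also: integrated fluorescence ratio of peak minus minimum over baseline after agonist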
TRPC6 act conf: confirmation of mouse TRPC6 activators; shares compounds with TRPC6 inh; HEK293-TRPC6 membrane potential dye fluorescence, FDSS; activation, % at 10 µM; hit rate 11% among 2,800; AID 488961;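 active = ratio signal rise beyond 5 SD above unstimulated control wells' mean, seen in both duplicate runs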
Large screens that a line does not name were inactive (follow-up assays come after a bar, where shown).

CCOC(=O)N1CCC(c2cc(=O)n3[nH]c(C)c(-c4ccc(F)cc4)c3n2)CC1	TRPC6 act 16 | HEK293 MPD ctr-2 inactive | HEK293 MPD ctr 2-2 inactive | TRPC4/MOR mod inactive | TRPC4/MOR inh 2 inactive | TRPC6 act conf 196%
O=C(c1ccccc1)N1CCN(C2C3CC4CC(C3)CC2C4)CC1 (stereo unspecified)	TRPC6 inh -9.55 | TRPC4 sel inh 2 inactive | TRPC4 spec 2.6% | HEK293 MPD ctr 2-1 inactive | HEK293 MPD ctr-1 6.7% | TRPC6 inh conf inactive
O=C(Nc1ccc(N2CCOCC2)cc1)c1ccc(Cl)nc1	none
O=C(COc1ccc(Br)cc1CNC1CCCCC1)NCCc1ccccc1	TRPC6 inh -5.1 | HEK293 MPD ctr-2 212% | HEK293 MPD ctr 2-2 inactive | TRPC4/MOR mod 41% | TRPC4/MOR inh 2 62% | TRPC6 inh conf inactive
Cc1ccc(-c2c[n+](Cc3cccc(Cl)c3)c3n2CCC3)cc1	TRPC6 inh -5.1, TRPC4 inh -6 | HEK293 MPD ctr-2 -147% | HEK293 MPD ctr 2-2 inactive | TRPC4/MOR mod -24% | TRPC4/MOR inh 2 84% | TRPC6 inh conf inactive | TRPC6 act conf inactive
O=C(Nc1nc2ccccc2n1CCOc1ccccc1)c1ccco1	none
O=C(CN1CCCCC1)Nc1cc(Cl)ccc1Oc1ccccc1	none
Cc1cccc(C(=O)NNC2=C(C(=O)C(F)(F)F)CCC2)c1O	TRPC6 inh -7.6 | TRPC4 sel inh 2 inactive | TRPC4 spec -12% | HEK293 MPD ctr 2-1 inactive | HEK293 MPD ctr-1 -190% | TRPC6 inh conf inactive | TRPC6 act conf inactive
COc1ccc(CCn2c(=N)c(C(=O)NCCN3CCOCC3)cc3c(=O)n4ccccc4nc32)cc1OC	TRPC6 inh -5.59 | HEK293 MPD ctr-2 151.5% | HEK293 MPD ctr 2-2 109.0% | TRPC4/MOR mod 54.0% | TRPC4/MOR inh 2 44.5% | TRPC6 inh conf 63.5%
O=C1CCCc2ccccc2N1Cc1ccc(F)cc1	none
CCCCOc1ccc(CSCCN)cc1Cl	TRPC6 inh -6.2 | HEK293 MPD ctr-2 inactive | HEK293 MPD ctr 2-2 inactive | TRPC4/MOR mod inactive | TRPC4/MOR inh 2 59% | TRPC6 inh conf 45% | TRPC6 act conf inactive
COc1cc(N2CCCC2)c(OC)cc1C=O	TRPC6 inh -7.89 | TRPC4 sel inh 2 inactive | TRPC4 spec inactive | HEK293 MPD ctr 2-1 249.5% | HEK293 MPD ctr-1 inactive | TRPC6 inh conf inactive | TRPC6 act conf inactive
O=C(CCn1c(=O)[nH]c2ccsc2c1=O)N1CCN(c2cccc(Cl)c2)CC1	TRPC6 act 15, TRPC6 inh -13 | HEK293 MPD ctr-2 inactive | HEK293 MPD ctr 2-2 inactive | TRPC4/MOR mod inactive | TRPC4/MOR inh 2 inactive | TRPC6 inh conf 56% | TRPC6 act conf 94%
CCOC(=O)c1ccc(NC(=S)NCc2ccco2)cc1	TRPC6 inh -9.3 | TRPC4 sel inh 2 inactive | TRPC4 spec inactive | HEK293 MPD ctr 2-1 inactive | HEK293 MPD ctr-1 inactive | TRPC6 inh conf inactive | TRPC6 act conf inactive
Cc1ccc(CNc2ccc3c(c2)ncn3C)cc1	none
COC(=O)c1ccccc1NC(=O)c1cc[n+](C)cc1	TRPC6 inh -5.8 | HEK293 MPD ctr-2 -200.5% | HEK293 MPD ctr 2-2 inactive | TRPC4/MOR mod -33.0% | TRPC4/MOR inh 2 inactive | TRPC6 inh conf inactive | TRPC6 act conf inactive
O=C1CN(C(=O)CSc2nc(-c3ccc(Cl)cc3)cs2)c2ccccc2N1	none
CCOC(=O)c1cc2c(=O)n3ccccc3nc2n(CCCOC)c1=NC(=O)C(C)(C)C	TRPC6 inh -5.9 | HEK293 MPD ctr-2 -195% | HEK293 MPD ctr 2-2 inactive | TRPC4/MOR mod -27% | TRPC4/MOR inh 2 56% | TRPC6 inh conf 50% | TRPC6 act conf inactive
N#Cc1c(NCCN)nc(-c2ccccc2)c2c1CCCC2	TRPC6 inh -6.2 | HEK293 MPD ctr-2 inactive | HEK293 MPD ctr 2-2 inactive | TRPC4/MOR mod inactive | TRPC4/MOR inh 2 85% | TRPC6 inh conf 67% | TRPC6 act conf inactive
CCOC(=O)c1c(C)cc(C)n2c1nc1ccccc12	TRPC6 inh -8.1 | TRPC4 sel inh 2 inactive | TRPC4 spec -21% | HEK293 MPD ctr 2-1 inactive | HEK293 MPD ctr-1 -250% | TRPC6 inh conf inactive | TRPC6 act conf inactive
Cc1ccc(S(=O)(=O)c2cc3c(=O)n4ccccc4nc3n(CCCN3CCOCC3)c2=N)cc1C	TRPC6 inh -6.22 | HEK293 MPD ctr-2 -249.5% | HEK293 MPD ctr 2-2 66.5% | TRPC4/MOR mod -51.5% | TRPC4/MOR inh 2 80.0% | TRPC6 inh conf 66.0% | TRPC6 act conf inactive
COc1cc(-c2nnc(SCC(=O)NC3CCCC3)n2C)cc(OC)c1O	none
ClCc1nc2ccccc2c2ccccc12	none
CN1CCN(c2ncccc2S(=O)(=O)N2CCCCC2)CC1	TRPC6 inh -7 | TRPC4 sel inh 2 inactive | TRPC4 spec -0.1% | HEK293 MPD ctr 2-1 -41.0% | HEK293 MPD ctr-1 0.9% | TRPC6 inh conf 77.9% | TRPC6 act conf inactive
C[n+]1ccccc1/C=C/c1ccc(F)c(F)c1	TRPC6 inh -7.2 | TRPC4 sel inh 2 inactive | TRPC4 spec -34% | HEK293 MPD ctr 2-1 34% | HEK293 MPD ctr-1 -596% | TRPC6 inh conf 80% | TRPC6 act conf inactive
